Screens as filed in PubChem.
B2AR ag: activates human beta-2 adrenergic receptor causing internalization | Am2.2-beta2AR cells, FAP receptor internalization, flow cytometry | 0.43% of 340,000 active | AID 504454 | response, % (test concentration not listed) | P07550;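 active = response above a set limit, near 3 SD of response in nonfluorescent compounds, cut at about 42% in these data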
ABHD5-PLIN5 inh: blocks binding of human ABHD5 to perilipin-5 | Q00G26+Q8WTS1 | Split G. princeps luciferase complementation, luminescence, 4 h | inhibition, % at 4 µM | 0.78% of 360,000 active | AID 602281;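 active = inhibition above the mean inhibition across every tested compound plus 3 SD, cut at about 22% in these data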;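 note: 0% = DMSO only wells and the 100% control is not disclosed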
Rin1-Abl PPI inh: human Rin1-Abl interaction inhibition | P00519+Q13671 | TR-FRET Rin1/Abl binding, biochemical | inhibition, % at 7.35 µM | 0.4% of 360,000 active | AID 588664; in the data active = inhibition above about 5%, passing the limit was not always enough
MBD2 DNA inh: blocks human MBD2 binding to methylated DNA; TR-FRET, MBD2 binding to methylated oligonucleotide; inhibition, % at 4.4 µM; 0.31% of 370,000 active; in the data active = inhibition above about 13%
Arrestin-AP2 inh: inhibitors of human beta-arrestin and AP2 interaction; 0.31% of 340,000 active; inhibition, % at 10 µM; FITC-arrestin peptide / GST-AP2 beads, flow cytometry; AP2 beta2 appendage carries R879A mutation; AID 504490;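 active = inhibition above a set limit, near 3 SD of compounds lacking own fluorescence, cut at about 54% in these data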;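 note: plate controls were DMSO wells for no effect and 5 µM unlabelled arrestin peptide for full effect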
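Assay system: GST-AP2 R879A bound to glutathione beads, E. coli-expressed; Medium: PBS with 0.05% Tween 20 and 0.1% BSA; Also added: fluorescein-tagged arrestin peptide at 50 nM final; Timing: 12 min plus 1 h, RT; Measured by: flow cytometry, FL1 (488/535 nm); Evaluation: percent drop in bead-associated FITC signal.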
UHRF1 binding: UHRF1 methyl-DNA binding inhibition | inhibition, % at 4.4 µM | AID 687016 | 0.75% of 370,000 active | UHRF1 binding to methylated oligo, TR-FRET; in the data active = inhibition above about 21%;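 note: UHRF1 SRA domain binding a hemimethylated CpG hairpin DNA probe; 0% = median of test compound wells and 100% = reference inhibitor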
Arr AP2 CP1: inhibitors of human beta-arrestin and AP2 interaction; shares compounds with Arrestin-AP2 inh; GST-AP2 beads, FITC arrestin peptide binding, flow cytometry; GST-fused beta2-adaptin appendage, R879A mutant; inhibition, % at 10 µM; 2% of 1,300 active; AID 504908;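 active = inhibition above a set limit, roughly 3 SD of non-fluorescent compound noise, cut at about 38% in these data; inactive = inhibition at or below that limit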;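 note: loss of bead fluorescence from 50 nM FITC arrestin peptide bound to appendage; 0% = negative control wells and 100% = excess unlabelled arrestin peptide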
GST-FITC bead: disrupts GST binding to glutathione beads, arrestin-AP2 artifact | GST-fluorescein binding to GSH beads, fluorescence, counter-screen | shares compounds with Arrestin-AP2 inh | 2% of 1,300 active | inhibition, % at 10 µM | AID 588338;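 active = inhibition above 50%, about 3 SD of the inhibition seen with non-fluorescent compounds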;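 note: fluorescein maleimide labelled GST captured on 4 micron glutathione beads; higher means more loss of bead fluorescence from quenching or blocked binding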
An asterisk follows results filed as active; . = no result given. Shown are actives, neighbours in structure and some others; about 2.5% of the full set was active somewhere.

SMILES	B2AR ag	ABHD5-PLIN5 inh	Rin1-Abl PPI inh	MBD2 DNA inh	Arrestin-AP2 inh	UHRF1 binding	Arr AP2 CP1	GST-FITC bead
CCN(Cc1nc(-c2ccccc2)no1)C(=O)c1ccoc1C	0	6	0	1	-1	5	.	.
COc1ccc(N2CCCC2)c(NC(=O)c2ccc(Br)o2)c1	-4	2	-1	-13	64*	-7	19	-6
CCOc1ccc(/C=C2\CCC(C3CCCC3)C2=O)cc1OC (stereo not drawn)	-7	3	-2	2	59*	0	12	-3
CC1=CC(C)(C)N(S(=O)(=O)c2ccc(C)cc2)c2ccc(C)cc21	16	-8	-4	-5	-8	1	.	.
COc1ccc(/C=C/C(=O)c2ccc(OC)cc2OC)cc1	-7	0	-1	-5	1	-2	.	.
O=C(c1c[nH]c2ccc(F)cc2c1=O)N1CCCCCC1	-8	4	0	4	13	-3	.	.
COc1ccc(NC(=O)C(CCCCNC(=O)OC(C)(C)C)NC2(C(=O)NCCc3c[nH]c4ccccc34)CCCCC2)cc1 (stereo not drawn)	.	.	.	-3	.	-2	.	.
COc1cccc2c(NCc3ccccc3)nc(-n3c(N)nc4ccccc43)nc12	.	.	.	6	.	-2	.	.
COc1cc2c(cc1NC(=O)Nc1ccccc1)oc1ccccc12	4	5	-2	-3	-3	1	5	-1
NS(=O)(=O)c1ccc(NC(=O)/C=C/c2cn(-c3ccccc3)nc2-c2cccc(Cl)c2)cc1	-2	2	-4	0	58*	0	1	-7
COc1ccc(-c2c(Cc3ccccc3)nc(NC(=O)c3ccccc3F)n2C)cc1	.	.	.	5	.	-1	.	.
O=C(CNC(=O)c1ccc(Br)cc1)Nc1ccc2c(c1)CCC2	-6	5	0	-5	54*	0	12	3
CC(C)OC(=O)CSc1nnc(-c2cnccn2)n1Cc1ccco1	5	-5	4	-2	-3	-2	.	.
Nn1c(SCc2nc3ccccc3[nH]2)nnc1-c1ccccc1	-5	3	1	-1	29	3	.	.
Cc1ccc(C(=O)COC(=O)CCN2C(=O)C3C4C=CC(C5CC45)C3C2=O)cc1 (stereo not drawn)	-2	11	3	-1	57*	-1	2	-1
CC(C)(C)OC(=O)N[C@@H](Cc1ccccc1)c1nnc(S(=O)(=O)Cc2ccccc2)o1	.	.	.	-2	.	0	.	.
N#Cc1c(SCC(=O)Nc2ccccc2)nsc1SCC(=O)Nc1ccccc1	-9	-2	-3	0	109*	10	7	-1
C#CC[N+](C)(C)CCCCCCCCCC	7	8	-2	3	-14	17	.	.
CCCCc1c(-c2ccccc2OC)ncn1Cc1cc(F)cc(F)c1	.	.	.	5	.	0	.	.
Cc1ccccc1NC(=O)Nc1cnccn1	4	3	-3	4	15	-1	6	-6
COc1cccc(/C=N/NC(=O)COc2cccc3cccnc23)c1O	-1	6	-2	1	60*	-6	-11	-1
S=C(NCc1ccco1)Nc1cccc(Cl)c1	9	7	3	-3	59*	-1	18	-5
O=S(=O)(CC1NCc2cc(F)ccc21)NCCc1ccccc1 (stereo not drawn)	.	.	.	4	.	-2	.	.
CC(=O)c1ccc(-n2c(-c3cc(-c4ccco4)[nH]n3)n[nH]c2=S)cc1	-1	0	1	-3	4	0	.	.
Cc1cccn2c(=O)c3cc(C(=O)NC(C)C)c(=N)n(Cc4ccncc4)c3nc12	-3	2	-8	-2	1	-6	.	.
SMILES	B2AR ag	ABHD5-PLIN5 inh	Rin1-Abl PPI inh	MBD2 DNA inh	Arrestin-AP2 inh	UHRF1 binding	Arr AP2 CP1	GST-FITC bead
Nc1ccc(/C=C/C(=O)c2cccs2)cc1	7	13	-12	-14	7	-13	.	.
Cc1cccc(NC(=O)Nc2cnccn2)c1C	-7	-3	4	6	-5	1	-8	-5
Cc1cc(NC(=O)c2c(F)cccc2F)n(-c2nc3ccccc3[nH]2)n1	-1	8	6	1	13	3	11	-4
CCC[C@H]1[C@@H](OC(=O)NCCc2c[nH]c3ccccc23)CC[C@@]23CCCN2C(=O)CCC[C@@H]13	.	.	.	2	.	1	.	.
O=C(COC(=O)C1(c2ccccc2F)CCCC1)NCc1cccs1	6	3	6	-1	58*	-2	-3	-5
CCOC(=O)c1cc2c(=O)n3cccc(C)c3nc2n(CC(C)C)c1=NC(=O)c1ccco1	5	-24	-4	-5	1	-9	.	.
Cc1ccc(NC(=O)CC(=O)c2ccccc2)cc1C	5	2	-1	1	12	-2	4	0
COc1cc2c(cc1NC(=O)C(C)NCc1ccccc1)oc1ccccc12 (stereo not drawn)	-18	-2	1	-1	10	2	2	-5
O=C(NCCN1CCOCC1)C1CCC(=O)N1Cc1ccccc1Cl (stereo not drawn)	0	4	2	2	12	0	10	-2
Cc1cccc(C(=O)Nc2c3c(nn2C(C)(C)C)CS(=O)(=O)C3)c1	-2	7	0	-4	61*	-3	-3	-3
NS(=O)(=O)c1ccc(CCNS(=O)(=O)c2cccc3nsnc23)cc1	8	1	3	-1	62*	-1	-8	-5
C/C(C=NNC(=O)CSc1nnc(-c2ccc(Cl)cc2)n1-c1ccccc1)=C\c1ccccc1	.	.	.	-2	.	3	.	.
NC(CSS(=O)(=O)O)=NCCC12CC3CC(CC(O)(C3)C1)C2	5	-30	-1	0	-10	0	.	.
COc1ccccc1C(=O)NC1CCCCN(Cc2cccc(Cl)c2)C1=O (stereo not drawn)	.	.	.	1	.	-3	.	.
CCNC(=S)/N=C(\N)Nc1nc(C)c2cc(C)ccc2n1	-26	-24	-2	-5	64*	-3	-7	1
CC1(C)Oc2ccc3ccc(=O)oc3c2/C(=C/Nc2ccc(O)cc2)C1=O	-4	-12	6	-2	55*	-2	-10	-4
CN(C)C(CNC(=O)CCNS(=O)(=O)c1ccccc1C(F)(F)F)c1ccccc1 (stereo not drawn)	-1	8	1	-3	58*	0	10	-4
COc1ccc(NC(=O)N2CCC(c3nc4ccc(Cl)cc4[nH]3)CC2)cc1OC	.	.	.	2	.	-2	.	.
Cc1ccccc1NC(=O)c1cccc2c1-c1ccccc1C2=O	.	.	.	10	.	0	.	.
Cc1cc(OCC(O)CN2C(C)CCCC2C)ccc1C(C)C (stereo not drawn)	2	-4	4	-4	54*	-3	1	-3
